Measured values as given in ChEMBL document CHEMBL1144940 (J Med Chem, 2003).

Assays:
[1] = target: T1, Melanocortin receptor 5 (Homo sapiens, UniProt P33032); assay: Agonist activity against human Melanocortin 5 receptor at 10 uM
[2] = target: T2, Melanocortin receptor 3 (Homo sapiens, UniProt P41968); assay: Agonist activity against human Melanocortin 3 receptor at 10 uM
[3] = target: T3, Melanocortin receptor 4 (Homo sapiens, UniProt P32245); assay: Agonist activity against human Melanocortin 4 receptor at 10 uM
T3 sequence (P32245 whole entry): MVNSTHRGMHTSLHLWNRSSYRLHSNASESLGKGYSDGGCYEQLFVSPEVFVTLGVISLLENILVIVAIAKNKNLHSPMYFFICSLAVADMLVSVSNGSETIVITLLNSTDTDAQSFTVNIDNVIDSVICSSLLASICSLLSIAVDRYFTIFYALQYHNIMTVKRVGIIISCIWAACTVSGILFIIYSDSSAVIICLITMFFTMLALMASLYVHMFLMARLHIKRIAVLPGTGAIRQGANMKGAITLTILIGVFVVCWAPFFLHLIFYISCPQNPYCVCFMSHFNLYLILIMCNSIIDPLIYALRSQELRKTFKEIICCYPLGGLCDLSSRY

[4] = target: T3, Melanocortin receptor 4; assay: Binding affinity against Melanocortin 4 receptor by gamma-MCH displacement.
Method in brief: (§1)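 Competition binding on intact HEK293 cells stably expressing the human receptor, seeded 50000 cells/well 48 h earlier. Lysates were gamma-counted. Ki came from competition curves; mean of duplicate experiments in triplicate.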

[5] = target: T2, Melanocortin receptor 3; assay: Intracellular cAMP accumulation in human Melanocortin 3 receptor functional assay.
[6] = target: T2, Melanocortin receptor 3; assay: Binding affinity against human Melanocortin 3 receptor by gamma-MCH displacement.
Method in brief: as §1

[7] = target: T3, Melanocortin receptor 4; assay: Intracellular cAMP accumulation in Melanocortin 4 receptor functional assay.
[8] = target: T1, Melanocortin receptor 5; assay: Binding affinity against human Melanocortin 5 receptor by gamma-MCH displacement.
Method in brief: as §1

[9] = target: T1, Melanocortin receptor 5; assay: Intracellular cAMP accumulation in human Melanocortin 5 receptor functional assay.

T2 sequence (P41968 whole entry): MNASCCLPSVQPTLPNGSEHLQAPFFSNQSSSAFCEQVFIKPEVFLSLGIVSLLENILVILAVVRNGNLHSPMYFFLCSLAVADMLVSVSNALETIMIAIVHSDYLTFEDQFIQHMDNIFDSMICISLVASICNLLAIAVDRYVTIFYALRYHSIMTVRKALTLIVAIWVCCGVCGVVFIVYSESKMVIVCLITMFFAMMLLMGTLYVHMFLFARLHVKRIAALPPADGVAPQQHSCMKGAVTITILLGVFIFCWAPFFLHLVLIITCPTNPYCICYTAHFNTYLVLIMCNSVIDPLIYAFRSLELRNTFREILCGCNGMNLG
T1 sequence (P33032 whole entry): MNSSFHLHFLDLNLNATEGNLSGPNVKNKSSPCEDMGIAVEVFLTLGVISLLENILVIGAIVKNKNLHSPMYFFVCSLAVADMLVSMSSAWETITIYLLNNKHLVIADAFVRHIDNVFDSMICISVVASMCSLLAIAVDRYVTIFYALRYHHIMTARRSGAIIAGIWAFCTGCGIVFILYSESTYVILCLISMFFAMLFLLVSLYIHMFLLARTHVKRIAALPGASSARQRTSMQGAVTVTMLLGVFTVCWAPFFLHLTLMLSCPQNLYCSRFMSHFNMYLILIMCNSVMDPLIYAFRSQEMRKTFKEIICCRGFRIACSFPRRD

Compound | Activity [1] [%] | Activity [2] [%] | Activity [3] [%] | Ki [4] [µM] | EC50 [5] [µM] | Ki [6] [µM] | EC50 [7] [µM] | Ki [8] [µM] | EC50 [9] [µM]
CCCC[C@H](NC(=O)[C@@H](NC(=O)[C@@H](N)Cc1ccc(O)cc1)C(C)C)C(=O)N[C@H]1CC(=O)NCCCC[C@H](C(=O)N[C@@H](CCCN=C(N)N)C(=O)N[C@@H](Cc2ccccc2)C(=O)NCC(N)=O)NC(=O)[C@@H](Cc2c[nH]c3ccccc23)NC(=O)[C@H](CCCN=C(N)N)NC(=O)[C@@H](Cc2ccccc2)NC(=O)[C@H](Cc2c[nH]cn2)NC1=O | 100 | 100 | 100 |  |  |  |  |  | 
CC(C)[C@H](NC(=O)[C@@H](N)Cc1ccc(O)cc1)C(=O)N[C@@H]1CSSC[C@@H](C(=O)N[C@@H](CCCN=C(N)N)C(=O)N[C@@H](Cc2ccccc2)C(=O)NCC(N)=O)NC(=O)[C@H](Cc2c[nH]c3ccccc23)NC(=O)[C@H](CCCN=C(N)N)NC(=O)[C@@H](Cc2ccccc2)NC(=O)[C@H](Cc2c[nH]cn2)NC(=O)CNC1=O | 16 | 93 | 92 |  |  |  |  |  | 
CCCC[C@H](NC(=O)[C@@H](NC(=O)[C@@H](N)Cc1ccc(O)cc1)C(C)C)C(=O)NCC(=O)N[C@@](C)(Cc1ccccc1)C(=O)N[C@@H](Cc1ccccc1)C(=O)N[C@@H](CCCN=C(N)N)C(=O)N[C@H](Cc1ccc2ccccc2c1)C(=O)N[C@@H](CC(=O)O)C(=O)N[C@@H](CCCN=C(N)N)C(=O)N[C@@H](Cc1ccccc1)C(=O)NCC(N)=O | 40 | 40 | 80 | 1.3 | 0.15 | 1.4 | 0.053 | 3.3 | 0.21
